This note sets out measurements from PubChem BioAssay AID822 (SRMLSC, 2007).

Activity calls are given as the source filed them.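 Rule for the calls: active = half-maximal effective dose for blocking growth of human endothelial cells at most 100 µM; inactive = the rest.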

The test system of one assay is HUVEC proliferation, viability ATP luminescence. The assay can be described thus: HUVEC proliferation inhibition, dose response, cell-based, ATP luminescence (AID 822).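 For viability: 100% = median luminescence of untreated cell-only control wells on each plate.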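 Note: cells exposed to compound for 72 h before the ATP read.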
Settings: not given
The method in brief: (§1)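 Assay system: HUVEC primary endothelial cells, low passage (≤12); amount: 1250 HUVEC cells seeded per well; buffer or medium: EBM plus 2% FBS; read-out: percent viability relative to median untreated cell signal, EC50 via four-parameter fit; signal: luminescent ATP measurement with CellTiter-Glo reagent; schedule: 72 h exposure, 37 °C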
A word on the EC50: it is the concentration that produces a half-maximal response. `CCCc1[nH]nc2c1C(c1ccc(Br)s1)C(C#N)=C(N)O2` (configuration not stated): the EC50 is 8.67 µM.

On to `O/N=C1\CC/C(=N\O)c2nn(-c3ccccc3Cl)nc21`, for which the EC50 was > 10 µM (inactive).

As to `O=C(Nc1ccc2nn(-c3ccccc3)nc2c1)c1ccc2c(c1)OCCO2`, the EC50 was 20 µM.

As for `CC(=O)Nc1ccc(S(=O)(=O)N2CCN(c3nc(NC4CCCC4)c4ccccc4n3)CC2)cc1`, the concentration for a half-maximal effect (EC50) was 4.96 µM.

For the molecule `COC(=O)c1c(NC(=O)c2ccco2)sc(C(=O)Nc2ccc(F)cc2)c1C`, the EC50 was 2.98 µM.

Take `Cc1ccccc1N1C(=O)CC(Sc2nnc(-c3ccccc3)o2)C1=O` (configuration not stated): the concentration for a half-maximal effect (EC50) is 15.2 µM.

Regarding `CCn1c(=N)n(CC(=O)C23CC4CC(CC(C4)C2)C3)c2ccccc21`, the 50% effective concentration (EC50) was 8.77 µM.

With `Cc1cc(NC(c2cccnc2)c2ccc3cccnc3c2O)no1` (configuration not stated), the EC50 was 6.36 µM.

With `COC(=O)COc1ccc(S(=O)(=O)NCCC2=CCCCC2)cc1Cl`, the concentration for a half-maximal effect (EC50) was 9.76 µM.

Take `Cc1ccc(N=Nc2c(C)[nH][nH]c2=O)c(C)c1`: the 50% effective concentration (EC50) is 7.59 µM.

In the case of `O=C(Nc1ccc2c(c1)OCO2)c1cc(C2CC2)on1`, the concentration giving a half-maximal response (EC50) was 6.54 µM.

Consider `CSc1nc2c(cnn2-c2ccc(C)c(C)c2)c(=O)[nH]1`, for which the EC50 was 17.8 µM.

For `COc1ccccc1N1CCN(CC(=O)c2c(C)[nH]c3cc(C)ccc23)CC1`, the EC50 is 10.2 µM.

In the case of `CCn1cc(C(=O)NCCc2ccccc2)c(=O)c2cc(F)c(N3CCN(C)CC3)cc21`, the concentration for a half-maximal effect (EC50) is 16.8 µM.

`Oc1ccc(Nc2nc(-c3ccc4ccccc4c3)cs2)cc1`: the EC50 was 5.83 µM.

For `CCCCOc1ccc(C(=O)C(CN2CCOCC2)c2ccccc2)cc1` (configuration not stated), the EC50 is 3.08 µM.

On to `COc1ccc(-c2ccc(C#N)c(SCC(=O)Nc3sc4c(c3C#N)CCC4)n2)cc1OC`, for which the EC50 was 4.67 µM.

Consider `Cc1nc2c(C(=O)NCCC(C)C)c[nH]n2c(=O)c1Cc1ccccc1F`, for which the EC50 is 7.02 µM.

Turning to `c1ccc(-c2noc(-c3ccc4c(c3)OCO4)n2)nc1`, the EC50 was 2.47 µM.

On to `COc1ccccc1C1CC(c2c(-c3ccccc3)c3cc(Cl)ccc3[nH]c2=O)=NN1S(C)(=O)=O` (configuration not stated), for which the 50% effective concentration (EC50) was 8.65 µM.

With `CC1=C(C(=O)OCc2ccc3c(c2)OCO3)C(c2ccccc2)NC(=O)N1` (configuration not stated), the 50% effective concentration (EC50) was 14.1 µM.

With `CCOC(=O)c1sc(NC(=O)CSc2nnnn2-c2ccc(C)cc2C)nc1C`, the concentration giving a half-maximal response (EC50) was 13.7 µM.

With `CCOc1cc(S(=O)(=O)N2CC=C(c3ccc(F)cc3)CC2)c(OCC)cc1-n1cnnn1`, the EC50 is 20 µM.

For the molecule `Cc1cccc(-c2nc(CN3CCCC(C(=O)NC4CCCCCC4)C3)c(C)o2)c1` (configuration not stated), the EC50 is 10.8 µM.

As for `Cc1cc(C)c2oc(-c3ccc(Cl)c(NC(=O)c4ccc(C#N)cc4F)c3)nc2c1`, the half-maximal effective concentration (EC50) is 10.9 µM.

Turning to `Cc1sc2nc(SCC(=O)C(C)(C)C)n(Cc3ccco3)c(=O)c2c1C`, the concentration giving a half-maximal response (EC50) is 13.9 µM.

`O=C(CCC1COc2ccccc2O1)Nc1ccc(Cl)cn1` (configuration not stated): the EC50 was 17.6 µM.

With `CC(C)C1Cc2c(sc3[nH]c(=S)n(Cc4ccccc4)c(=O)c23)CO1` (configuration not stated), the EC50 is 3.05 µM.

As to `CCCOc1ccc(-c2nc(C#N)c(NCCCn3ccnc3)o2)cc1`, the EC50 was 11.3 µM.

Test system in the next assay: not listed separately
The assay is described as above. The following applies: HUVEC proliferation, viability ATP luminescence; at 20 µM (top of the series). The method in brief:
as §1
A word on the viability: it is a read-out of living cells in per cent, often relative to untreated cells. As for `Cc1ccc(-n2c(SCC(=O)Nc3nccs3)nc3c(c2=O)SCC3)cc1`, the viability was 100% (inactive).

For the molecule `COc1ccc2[nH]cc(C(=O)CN3CCN(C(=O)c4ccco4)CC3)c2c1`, the viability was 101% (inactive).

As to `CCOC(=O)N1CCN(C(=O)c2nn(-c3ccc(C)cc3)c(=O)c3c2c2ccccc2n3C)CC1`, the viability is 89.2% (inactive).

For the molecule `CC1CCCC(NC(=O)C2CCN(S(=O)(=O)N3CCC4(CC3)OCCO4)CC2)C1C` (configuration not stated), the viability was 93.2% (inactive).

Regarding `Cc1ccc(-n2nnnc2SCC(=O)Nc2ccc3c(c2)COC3=O)cc1C`, the viability was 91.3% (inactive).

In the case of `CCOc1ccc(NC(=S)Nc2ccc(C)c([N+](=O)[O-])c2)cc1`, the viability is 88.7% (inactive).

For the molecule `CC1CCCN(c2oc(-c3cccc4ccccc34)nc2C#N)C1` (configuration not stated), the viability was 92.1% (inactive).

`CCOC(=O)c1ccc(NC(=O)c2c(C)[nH]c(C(=O)OCC)c2C)cc1`: the viability is 96.7% (inactive).
